An excerpt weighted towards active compounds, which were near 2% of everything screened.
IMP-1 inhibitor: inhibitors of Pseudomonas aeruginosa IMP-1 metallo-beta-lactamase | purified IMP-1, nitrocefin hydrolysis, epi-absorbance fluorescence | inhibition, % at 5.6 µM | 0.45% of 290,000 active | AID 1556;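 active means inhibition above the mean plus 3 SD of all compounds in the same screening run, cut at about 4.5% in these data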
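Assay system: purified recombinant IMP-1 beta-lactamase. Input: IMP-1 0.2 nM before substrate addition. Buffer or medium: Zinc- and detergent-supplemented HEPES buffer, pH 7.1. Schedule: 25 °C, 15 min preincubation, 25 min reaction. Signal: Epi-absorbance fluorescence, 480 nm excitation, 530 nm emission. Evaluation: percent inhibition from optical density relative to buffer-blank wells.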
VIM-2 inhibitor: inhibitors of Pseudomonas aeruginosa VIM-2 metallo-beta-lactamase; 0.89% of 290,000 active; AID 1527; inhibition, % at 5.6 µM; purified VIM-2, nitrocefin hydrolysis, epi-absorbance fluorescence;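 active means inhibition above the mean of all tested compounds plus 3 SD, cutoff set per screening run, cut at about 7.5% in these data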;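 further: red hydrolysis product quenches plate fluorescence so inhibitors raise well fluorescence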
beta cell repl: inducers of beta-cell replication in MIN6 cells | MIN6 cells proliferation, ATPlite luminescence, 48 h; cells starved in 0.2% serum; 100% = growth in 10% serum | proliferation, % at 10 µM | 0.29% of 330,000 active | AID 2380;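 active means compounds whose signal lies at least 3.5 SD above the mean of all wells on their plate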
PvdQ acylase: P. aeruginosa PvdQ acylase inhibition. inhibition, % at 10 µM. purified PvdQ acylase, fluorescence plate reader. AID 488965. 0.063% of 340,000 active; in the data active means inhibition above about 30%, passing the limit was not always enough
ATG4B inh: blocks human ATG4B protease cleavage of LC3 substrate; 0.51% of 340,000 active; ATG4B cleavage of LC3-PLA2, NBD-HPC fluorescence, 1 h; inhibition, % at 8.33 µM; Q9Y4P1; in the data active means inhibition above about 40%
HKDC1 inh: blocks human hexokinase HKDC1 activity; recombinant HKDC1, G6PDH/diaphorase resazurin coupled fluorescence; 0.16% of 340,000 active; inhibition, % at 20 µM; AID 493160;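 active means inhibition above about 35% when tested at 20 µM, limit read from the data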
Target sequence (Q2TB90 whole entry, looked up): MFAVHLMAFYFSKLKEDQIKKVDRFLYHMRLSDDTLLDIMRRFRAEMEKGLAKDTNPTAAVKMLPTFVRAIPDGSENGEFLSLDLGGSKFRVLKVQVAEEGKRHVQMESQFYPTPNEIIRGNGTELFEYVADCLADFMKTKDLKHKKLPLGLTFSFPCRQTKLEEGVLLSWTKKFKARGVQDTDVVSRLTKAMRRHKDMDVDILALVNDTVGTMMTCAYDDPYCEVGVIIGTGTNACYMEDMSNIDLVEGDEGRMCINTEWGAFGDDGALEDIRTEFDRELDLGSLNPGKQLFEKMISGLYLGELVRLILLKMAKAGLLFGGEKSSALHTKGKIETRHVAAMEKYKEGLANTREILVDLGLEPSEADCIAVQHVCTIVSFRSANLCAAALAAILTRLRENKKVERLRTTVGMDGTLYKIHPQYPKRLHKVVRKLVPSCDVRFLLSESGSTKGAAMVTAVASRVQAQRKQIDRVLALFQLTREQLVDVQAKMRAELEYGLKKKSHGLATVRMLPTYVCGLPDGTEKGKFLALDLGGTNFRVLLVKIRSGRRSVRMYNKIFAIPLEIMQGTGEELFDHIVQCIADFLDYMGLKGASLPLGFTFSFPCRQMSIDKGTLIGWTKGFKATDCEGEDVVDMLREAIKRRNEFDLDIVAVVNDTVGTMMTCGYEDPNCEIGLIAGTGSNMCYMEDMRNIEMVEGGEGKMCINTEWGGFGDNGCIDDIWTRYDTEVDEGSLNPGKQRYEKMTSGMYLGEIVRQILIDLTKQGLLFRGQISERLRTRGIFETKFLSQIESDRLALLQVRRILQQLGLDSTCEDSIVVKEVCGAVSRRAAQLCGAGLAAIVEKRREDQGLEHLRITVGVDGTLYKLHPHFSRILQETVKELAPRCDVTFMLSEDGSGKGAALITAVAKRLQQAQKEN
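Test system: HK5 enzyme. Quantity: 5 µg/mL HK5 final. Reagent: glucose and ATP substrates. Schedule: 90 min reaction incubation at room temperature, dark. Technique: resazurin-to-resorufin fluorescence via G6PDH and diaphorase coupling, 525/613 nm. Control set: DMSO wells with and without enzyme mix.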
ATG4B conf: ATG4B (human) inhibition, single-dose confirmed; shares compounds with ATG4B inh; 92% of 320 active; inhibition, % at 8.33 µM; ATG4B protease fluorescent substrate cleavage assay; in the data active means inhibition above about 39%
PLA2 ctr: inhibits human PLA2, flagging false ATG4B inhibitors; shares compounds with ATG4B inh; purified PLA2, NBD-C6-HPC fluorescence, 45 min; inhibition, % at 8.33 µM; 66% of 1,600 active; AID 588402; in the data active means inhibition above about 50%
Each line names hits and unclear results; the compound was inactive in the other large screens (follow-up assays come after a bar, where shown).

Cc1nn(Cc2c(F)c(F)c(F)c(F)c2F)c(C)c1NC(=O)c1cccc(COc2ccc(Cl)cc2)c1	ATG4B inh 56.7 | PLA2 ctr 68.2
S=C(NCCSCc1ccc(Cl)c(Cl)c1)Nc1ccccc1	ATG4B inh 41 | ATG4B conf 64 | PLA2 ctr inactive
Cc1ccc(C(C)C)c(OCC(=O)Nc2ccccc2N2CCN(C)CC2)c1	ATG4B inh 54 | PLA2 ctr 66
O=C(c1cccs1)N(c1ccc(Br)cc1)C1C=CS(=O)(=O)C1 (stereo not drawn)	none
CN(c1ccccc1)C1CCCCC1NS(=O)(=O)c1ccc(Cl)cc1 (stereo not drawn)	ATG4B inh 57 | PLA2 ctr 64
COC(=O)C1=C(C)Nc2nc3ccccc3n2C1c1cc(OC)c(OC)c(OC)c1 (stereo not drawn)	none (no result: PvdQ acylase)
CCc1nc(Nc2ccccc2)c2oc3ccccc3c2n1	none
CCC1=Nc2cc(C(=O)N3CCCCC3)ccc2Sc2ccc(C)cc21	ATG4B inh 52 | PLA2 ctr 57
O=S(=O)(Nc1cc2nc3ccccc3nc2n1Cc1ccccc1)c1ccc(Cl)cc1	ATG4B inh 45 (no result: beta cell repl) | PLA2 ctr inactive
O=C(N=C1c2ccccc2CN1c1ccccc1)c1cccc([N+](=O)[O-])c1	none
C#CCOCCOCCOCCNc1nc(N2CCN(C(=O)CCCCCCCCCCNC(=O)[C@H](CCCCN)n3cc(C[C@@H](C)CC)nn3)CC2)nc(N2CCN(C(=O)CCCCCCCCCCNC(=O)[C@H](CCCCN)n3cc(C[C@@H](C)CC)nn3)CC2)n1	ATG4B inh 79.7 (no result: IMP-1 inhibitor, VIM-2 inhibitor, beta cell repl) | PLA2 ctr 77.5
CCNc1nc(NCC)n2c(SCC(=O)Nc3ccccc3C(F)(F)F)nnc2n1	none (no result: IMP-1 inhibitor, VIM-2 inhibitor)
O=S(=O)(Nc1nc(-c2sccc2Cl)cs1)c1cc(Cl)ccc1Cl	ATG4B inh 88 | PLA2 ctr 77
Cc1cc(C)cc(C(=O)N(CCc2ccccc2)C2CC3CCC(C2)N3C)c1 (stereo not drawn)	none
Cc1ccc(-c2[nH]nc3c2C(c2ccc(OC(=O)N4CCOCC4)cc2)C(C#N)=C(N)O3)cc1 (stereo not drawn)	ATG4B inh 43 | ATG4B conf 78 | PLA2 ctr inactive
O=C(O)CC(C(=O)O)N1C(=O)/C(=C/C=C/c2ccco2)SC1=S (stereo not drawn)	none
CCn1cc(C(=O)OCC(=O)OC2CC(C)CCC2C(C)C)c(=O)c2ccc(C)nc21 (stereo not drawn)	ATG4B inh 71 | PLA2 ctr 71
NS(=O)(=O)c1ccc(NC(=S)NC(=O)c2ccc(Br)o2)cc1	none
CCN(Cc1ccccc1)C(=O)c1cccc(OC2CCN(C(=O)C3CC3)CC2)c1	ATG4B inh 43 | PLA2 ctr inactive
Cc1cccc(OC(C)C(=O)NC2CCS(=O)(=O)C2)c1C (stereo not drawn)	none
O=C(COc1ccccc1[N+](=O)[O-])Nc1ccccc1N1CCCCC1	ATG4B inh 43 | PLA2 ctr 74
COc1cccc(OC)c1C(=O)Nc1sc2c(c1C(N)=O)CCN(Cc1ccccc1)C2	none
Nc1cc(=O)[nH]c(SCC(=O)N2N=C(c3ccc(Cl)cc3)CC2c2ccco2)n1 (stereo not drawn)	none
O=C(CSc1ncnc2sc3c(c12)CCCC3)c1ccccc1	none
C=CCOC(=O)c1cc(-c2ccc(/C=C3\C(=O)NC(=O)C(C#N)=C3C)o2)ccc1Cl	ATG4B inh 69.8 (no result: beta cell repl) | PLA2 ctr inactive
CC(C)N1C(=O)CCC1C(=O)NCCc1ccc(Cl)cc1 (stereo not drawn)	none
CCc1cc2ccccc2nc1SCC(=O)N1CCN(C(=O)c2ccco2)CC1	none (no result: beta cell repl)
COc1ccc(C=O)cc1CN1CCCN(Cc2ccccc2F)S1(=O)=O	ATG4B inh 53 | PLA2 ctr 56
CCN(CC)CCCNC(=O)c1cc2c(-c3ccc(Cl)cc3)nn(C)c2s1	none
Cn1c(=O)c2[nH]c(CCCCCCCCc3nc4ccccc4[nH]3)nc2n(C)c1=O	none (no result: IMP-1 inhibitor, VIM-2 inhibitor, beta cell repl)
Cc1cnc(NC(=O)c2cccc(S(=O)(=O)N3CC(C)OC(C)C3)c2)s1 (stereo not drawn)	none
O=S(=O)(NCc1ccccc1)c1ccc(Cl)cc1	none
CC(=O)Nc1ccc(S(=O)(=O)NCc2nc(-c3cccc(C)c3)no2)cc1	none
Cc1ccccc1C(=O)NC(=S)Nc1ccc(Cc2ccncc2)cc1	ATG4B inh 46 | PLA2 ctr inactive
CCOc1ccc(C(C)NC(=O)c2ccccc2F)cc1 (stereo not drawn)	none
COC(=O)c1ccc(CSc2nc3c(c(=O)n2-c2ccc(F)cc2)SCC3)o1	ATG4B inh 48 | PLA2 ctr inactive
Cc1ccc(S(=O)(=O)N2CCN(c3nccnc3C#N)CC2)cc1	none
O=C(CSc1ccc2nnc(-c3ccccn3)n2n1)Nc1ccc(F)cc1F	none
COCCNC(=O)/C(C#N)=C/c1c(N2CCN(c3ccccc3)CC2)nc2c(C)cccn2c1=O	ATG4B inh 40.2 | ATG4B conf 65.4 | PLA2 ctr inactive
CCc1nc(SCC(=O)N2CCN(C(=O)c3ccco3)CC2)c2c3c(sc2n1)CCCC3	VIM-2 inhibitor 9.7, ATG4B inh 44 | PLA2 ctr 64
O=C(NC(=S)Nc1ccc(S(=O)(=O)N2CCCCC2)cc1)c1ccc(Cl)cc1	none
C=Cc1ccc(COC(=O)c2cn(CC)c3nc(C)ccc3c2=O)cc1	ATG4B inh 40 | PLA2 ctr inactive
Cc1ccc(-n2c(O)c(C=Nc3ccccc3-c3n[nH]c(=S)[nH]c3=O)c3ccccc3c2=O)cc1C	none
CC(C)c1csc(CN2CCC(N3CCC(C(=O)N4CCOCC4)CC3)CC2)n1	none
CCn1cc(C(=O)OCC(=O)c2ccccc2)c(=O)c2ccc(C)nc21	none (no result: beta cell repl)
COc1ccc(C2C(C(C)=O)=C(C)N=c3s/c(=C\c4cc(C)n(C)c4C)c(=O)n32)c(OC)c1 (stereo not drawn)	ATG4B inh 56 | PLA2 ctr 73
S=C(NCCSCc1c(Cl)cccc1Cl)Nc1ccccc1	ATG4B inh 45 | PLA2 ctr 50
O=C(O)c1cccc(S(=O)(=O)N2CCC(n3nnc4cc(C(F)(F)F)ccc43)CC2)c1	none
